PRMT1 inh: PRMT1 (human) inhibition, primary screen. Q99873. recombinant PRMT1, activity-based probe fluorescence polarization. inhibition, % at 2.79 µM. 370,000 compounds, 1.3% hits;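 active = inhibition above about 21% made by adding two undisclosed values, limit read from the data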
Target sequence (Q99873 whole entry, looked up): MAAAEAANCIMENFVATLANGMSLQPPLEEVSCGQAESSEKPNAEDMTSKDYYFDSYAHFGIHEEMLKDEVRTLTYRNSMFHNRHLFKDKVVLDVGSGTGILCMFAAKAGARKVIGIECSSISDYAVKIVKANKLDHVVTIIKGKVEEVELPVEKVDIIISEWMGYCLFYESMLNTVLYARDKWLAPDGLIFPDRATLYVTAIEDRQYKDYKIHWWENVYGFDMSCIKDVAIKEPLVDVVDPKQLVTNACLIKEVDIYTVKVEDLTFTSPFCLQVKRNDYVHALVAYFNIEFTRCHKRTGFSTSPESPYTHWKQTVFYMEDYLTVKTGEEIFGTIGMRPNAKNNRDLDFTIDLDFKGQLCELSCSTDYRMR
HTRA1 inhibitor: blocks human HTRA1 serine peptidase; Q92743; recombinant HTRA1, FP-rhodamine activity-based probe, fluorescence polarization; inhibition, % at 5.96 µM; 340,000 compounds, 0.5% hits; AID 504803; in the data active = inhibition above about 36%;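 also: 0% = enzyme with DMSO and 100% = wells lacking enzyme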
Target sequence (Q92743 whole entry, looked up): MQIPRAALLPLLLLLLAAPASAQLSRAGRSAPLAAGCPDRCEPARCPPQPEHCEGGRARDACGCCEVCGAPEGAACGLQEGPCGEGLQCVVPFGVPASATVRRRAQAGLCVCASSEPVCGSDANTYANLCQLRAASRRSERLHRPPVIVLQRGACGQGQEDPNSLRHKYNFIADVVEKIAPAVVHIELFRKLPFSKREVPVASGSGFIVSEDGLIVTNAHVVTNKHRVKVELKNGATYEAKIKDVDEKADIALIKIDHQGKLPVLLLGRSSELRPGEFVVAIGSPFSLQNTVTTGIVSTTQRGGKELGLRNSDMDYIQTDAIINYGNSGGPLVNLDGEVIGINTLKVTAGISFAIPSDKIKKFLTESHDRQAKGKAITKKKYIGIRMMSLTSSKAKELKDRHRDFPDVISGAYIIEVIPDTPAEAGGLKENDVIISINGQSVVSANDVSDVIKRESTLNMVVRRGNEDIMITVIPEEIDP
TCR CD3 inh: blocks the human TCR-CD3 interaction; 360,000 compounds, 0.37% hits; inhibition, % at 9.4 µM; TAMRA-labeled TCR probe fluorescence, biochemical;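 also: recombinant mutant TCR 2C K166C tagged with TAMRA read by polarization; 0% = receptor in buffer alone and 100% = receptor with positive control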
mABHD4 FP: ABHD4 (mouse) inhibition, primary FP screen | purified mABHD4, FP-Rh probe fluorescence polarization | Q8VD66 | inhibition, % at 8.92 µM | 370,000 compounds, 0.54% hits;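 active = inhibition exceeding the mean over every tested compound plus 3 SD, cut at about 30% in these data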;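 also: 0% = plate median of compound wells and 100% = S159A mutant with DMSO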
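assay system = mABHD4 protein | compound dosing = single nominal dose of 8.92 µM, 0.89% DMSO final | read-out basis = percent inhibition of probe binding, normalized to plate controls | schedule = Enzyme–compound pre-incubation 45 min, then probe 60 min, both 25 °C | detection = fluorescence polarization, excitation 525 nm, emission 598 nm, BODIPY TMR filters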
rCAG RNA binder: binds r(CAG) RNA repeats; 370,000 compounds, 1.3% hits; r(CAG) RNA repeat, TO-PRO-1 dye displacement fluorescence; inhibition, % at 3 µM;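 active = inhibition above the plate cutoff, the mean of all test compounds on that plate plus 3 SD, cut at about 35% in these data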;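 also: 0% = DMSO alone and 100% = 100 µM mitoxantrone as full dye displacement; higher means more dye released from RNA so lower well fluorescence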
SIAE primary: human SIAE inhibition, primary screen; Q9HAT2; SIAE FP-Rh probe binding, fluorescence polarization; inhibition, % at 9.66 µM; 370,000 compounds, 0.69% hits;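 active = inhibition above a cutoff: mean of compounds within the control limits plus 3 SD of those, cut at about 17% in these data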;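 also: 0% = plate median of compound wells and 100% = probe without SIAE protein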
HTRA1 conf: confirmation of human HTRA1 inhibitors; recombinant HTRA1, FP-rhodamine activity-based probe, fluorescence polarization; AID 540248; inhibition, % at 5.96 µM; 1,600 compounds, 66% hits; shares compounds with HTRA1 inhibitor;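 active = mean inhibition over three repeats above a set limit taken from the earlier primary screen, cut at about 37% in these data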;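 also: 0% = HTRA1 with DMSO and 100% = wells lacking HTRA1; inhibitors block probe binding so polarization drops and inhibition rises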
BSA TAMRA ctr: interferes with TAMRA-BSA probe, flagging TCR-CD3 hits. shares compounds with TCR CD3 inh. TAMRA-labeled BSA probe fluorescence counterscreen. inhibition, % at 9.4 µM. 1,200 compounds, 10% hits. AID 652035; in the data active = inhibition above about 23%;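 also: 0% = buffer low control and 100% = reference high control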
TCR-CD3 conf: confirmation of human TCR-CD3 interaction inhibitors; shares compounds with TCR CD3 inh; TAMRA-labeled TCR probe fluorescence binding assay; inhibition, % at 9.4 µM; 1,200 compounds, 48% hits
rCAG binder conf: r(CAG) RNA repeat binding, confirmation; shares compounds with rCAG RNA binder; TO-PRO-1 dye displacement fluorescence; inhibition, % at 3 µM; 4,300 compounds, 70% hits;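 active = inhibition above a per-plate cutoff, the mean inhibition of sample wells plus 3 SD, cut at about 35% in these data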;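 also: loss of TO-PRO-1 fluorescence as compound displaces dye from 1x1 AA loop RNA; 0% = DMSO only wells and 100% = 100 µM mitoxantrone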
DNA CAG counter: counter-screen for rCAG RNA binders: DNA CAG dye complex inhibitors | shares compounds with rCAG RNA binder | d(CAG) DNA oligo TO-PRO-1 dye displacement, fluorescence | inhibition, % at 3 µM | 4,300 compounds, 94% hits;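 active = inhibition above its plate's cutoff, the mean test-well inhibition plus 3 SD, cut at about 4.8% in these data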;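 also: 0% = DNA dye mix with DMSO and 100% = 100 µM mitoxantrone; hits displace the dye from DNA and so lower well fluorescence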
PRMT1 confirm: confirmation of human PRMT1 inhibitors; shares compounds with PRMT1 inh; recombinant His-PRMT1, activity-based probe fluorescence polarization; inhibition, % at 2.79 µM; 3,300 compounds, 42% hits;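 active = mean inhibition across replicates above the hit cutoff derived for the earlier primary screen, cut at about 22% in these data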
mABHD4 conf: ABHD4 (mouse) inhibition, FP confirmation; inhibition, % at 8.92 µM; shares compounds with mABHD4 FP; AID 720658; 1,800 compounds, 55% hits; purified mABHD4, FP-Rh probe fluorescence polarization;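 active = mean inhibition across replicates above the hit cutoff set in the primary screen, cut at about 30% in these data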;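 also: 0% = wild-type ABHD4 with DMSO and 100% = catalytically dead S159A mutant with DMSO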
SIAE inh conf: human SIAE inhibition, confirmation; SIAE FP-Rh activity-based probe, fluorescence polarization; AID 1117263; shares compounds with SIAE primary; 2,300 compounds, 13% hits; inhibition, % at 9.66 µM;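 active = mean inhibition of the replicates above the hit cutoff set in the primary screen, cut at about 17% in these data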;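 also: 0% = SIAE with DMSO and probe and 100% = probe without SIAE; inhibitors lower polarization as more probe stays unbound to SIAE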
The depositor's hits bear a star; . = not tested or not shown. Most compounds without a hit are left out; they make up all but 3.5% or so of the library. Rule as the data show it, unless noted: active = inhibition above about 19%; inactive = the rest.

SMILES	PRMT1 inh	HTRA1 inhibitor	TCR CD3 inh	mABHD4 FP	rCAG RNA binder	SIAE primary	HTRA1 conf	mABHD4 conf	SIAE inh conf	others
CC(c1c[nH]c2ccccc12)c1c[nH]c2ccc(Br)cc12 (stereo not drawn)	0.9	.	.	-5.9	11.6	7.4	.	.	.
Oc1ccc(NCc2cccs2)cc1	20.2	37.5*	21.3*	53.7*	1.9	20.1*	4.0	11.2	9.4	BSA TAMRA ctr=1.7;TCR-CD3 conf=6.2
O=C(/C=C1\NC2(CCCC2)Cc2ccccc21)C(=O)N/N=C/c1ccc(O)c(O)c1	6.5	79.2*	28.0*	32.1*	17.7	28.9*	63.3*	7.8	-29.7
O=[N+]([O-])c1cccc(N=Cc2ccccc2)c1	0.0	-2.2	1.7	4.9	2.4	1.9	.	.	.
N#Cc1ccc(/C=C2\CC3(OC(=O)c4ccc(F)cc4)CCCN2C3)cc1 (stereo not drawn)	-5.5	.	.	0.7	-0.1	0.5	.	.	.
COCC(=O)N[C@H]1C[C@@H]2O[C@@H](CO)CC[C@@H]2O[C@@H]1CCc1ccc(-c2ccccc2)cc1	2.6	.	.	4.2	4.4	-6.0	.	.	.
Nc1nc(-c2ccccc2)c(N=Nc2cccc3ccccc23)s1	-4.1	76.0*	4.2	48.7*	35.4*	13.0	80.5*	58.5*	.	rCAG binder conf=29.2;DNA CAG counter=18.4*
COc1ccc(O)c(/C=N/NC(=S)Nc2cccc(S(=O)(=O)N(C)C)c2)c1	-1.2	38.4*	13.7	2.6	21.8	32.7*	19.2	.	-5.5
O=C(OCc1cn(Cc2c(F)cccc2F)nn1)N1CCCC1	0.9	.	.	8.0	1.4	3.5	.	.	.
Oc1ccc(NCc2cccc(OCc3ccc(F)cc3)c2)cc1	6.6	57.8*	24.8*	48.7*	7.1	39.7*	6.0	15.1	8.0	BSA TAMRA ctr=5.0;TCR-CD3 conf=4.4
O=C(Nc1nnc(-c2cccnc2)s1)c1cnc2ccccc2c1	-0.4	.	.	-4.8	13.6	-8.5	.	.	.
C(=N/n1c2ccccc2c2ccccc21)/c1ccco1	1.5	-16.1	0.9	2.3	12.3	0.0	.	.	.
O=C(CSc1nnc(-c2cccnc2)n1-c1ccccc1)c1ccccc1Cl	5.4	.	.	1.4	10.2	5.8	.	.	.
O=C1CCCC(O)=C1N=Nc1ccc(C(=O)O)cc1	5.5	39.7*	18.2	29.4	8.7	66.2*	12.2	.	-2.0
Nc1c(Cl)ncnc1N/N=C/c1ccnc2ccccc12	3.1	13.9	16.3	3.8	6.5	9.2	.	.	.
C/C(CC(=O)N1CCN(C=O)CC1)=N\NC(=O)c1cc2ccccc2cc1O	2.1	39.2*	13.5	40.1*	52.8*	20.0*	36.8*	34.5*	2.8	rCAG binder conf=22.3;DNA CAG counter=9.2*
CCOC(=O)[C@]12CCCCC/C=C\1N(Cc1ccc(OC)cc1)C(=O)[C@H]2CC(=O)N1CCSCC1	0.5	.	.	-5.6	4.1	0.9	.	.	.
Cc1ccc(C2C3=C(CC(C)(C)CC3=O)OC3=C2C(=O)CC(C)(C)C3)cc1	2.5	0.6	-7.5	9.6	-3.0	3.7	.	.	.
COc1cccc(N=C2NC(=O)/C(=C/c3cc([N+](=O)[O-])ccc3O)S2)c1	-1.4	-1.1	-0.9	7.7	12.4	8.7	.	.	.
Oc1ccc(NCc2cccc(OCc3ccccc3)c2)cc1	16.6	50.5*	26.2*	49.8*	10.5	43.9*	11.7	22.7	11.9	BSA TAMRA ctr=-2.4;TCR-CD3 conf=2.4
COC(=O)/C(=C/Nc1ccc(O)cc1)[N+](=O)[O-]	47.5*	44.9*	98.8*	94.4*	3.5	25.1*	4.5	-1.5	-2.5	BSA TAMRA ctr=2.6;TCR-CD3 conf=-1.0
CCN(CC)c1ccc(N=Cc2ccc(N(CC)CC)cc2O)cc1	23.5*	65.2*	-2.1	38.8*	6.9	6.3	5.6	19.3	.
COc1ccc(NC(=O)N2CCC(N(C)CCC(C)C)CC2)cc1OC	-5.9	.	.	-0.1	0.8	-0.4	.	.	.
COc1cccc(CNC(=O)CCCN2C(=O)COc3ccc(C)cc32)c1OC	-0.1	.	.	0.7	0.4	-5.2	.	.	.
COc1ccc(OC)c(Nc2nc(-c3sc(NC(=O)CC(C)C)nc3C)cs2)c1	4.2	37.1*	4.6	34.9*	28.2	9.3	27.1	54.5*	.
SMILES	PRMT1 inh	HTRA1 inhibitor	TCR CD3 inh	mABHD4 FP	rCAG RNA binder	SIAE primary	HTRA1 conf	mABHD4 conf	SIAE inh conf	others
NS(=O)(=O)c1ccc(N/N=C/c2ccc(O)c(O)c2O)c([N+](=O)[O-])c1	46.3*	78.4*	59.1*	60.1*	54.7*	36.8*	67.2*	62.5*	11.0	BSA TAMRA ctr=-10.2;TCR-CD3 conf=73.8*;rCAG binder conf=76.0*;DNA CAG counter=37.7*;PRMT1 confirm=78.9*
COc1ccc(-n2c(SC/C=C/c3ccccc3)nnc2-c2cccs2)cc1	-1.1	.	.	-12.8	4.5	-0.3	.	.	.
O=C1CCCC(O)=C1N=Nc1c(Cl)cc(C(F)(F)F)cc1Cl	3.8	72.4*	26.5*	62.1*	-2.0	88.8*	1.4	-3.0	3.7	BSA TAMRA ctr=-6.9;TCR-CD3 conf=-2.8
CC1(C(=O)NS(=O)(=O)c2ccc(C#N)cc2)CCN1C(=O)CCc1ccc(Cl)cc1Cl (stereo not drawn)	8.1	.	-1.1	6.8	25.9	-1.6	.	.	.
Cc1nc2ccccc2n2c(O)c(CC(=O)O)cc12	44.0*	54.8*	15.6	29.7*	12.4	18.1*	39.6*	74.0*	30.8*
CN(C)S(=O)(=O)c1cccc(NC(=S)N/N=C/c2ccc(O)c(O)c2O)c1	36.5*	44.8*	50.6*	32.0*	58.6*	35.2*	49.4*	81.9*	27.4*	PRMT1 confirm=84.1*

High-throughput results: PubChem BioAssay, The Scripps Research Institute Molecular Screening Center
